These results are taken from ChEMBL document CHEMBL4402599 (J Med Chem, 2020).

Structures are written as SMILES.

For data set [1], the target named is Inositol 1,4,5-trisphosphate-gated calcium channel ITPR1 (Rattus norvegicus) (UniProt P29994). Description: Ratio of EC50 for agonist activity at rat IP3R1 expressed in HEK cells assessed as increase in calcium release in cytosol by measuring fluorescence signal by Mag-Fluo4 dye based assay to Kd for binding affinity to IP3R1 in Wistar rat cerebellar membrane. The class given is cell-based. The essentials: (§1)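 Ratio of EC50 from Mag-Fluo-4 Ca2+ release in permeabilized rat IP3R1-HEK cells to Kd from [3H]-IP3 competition with rat cerebellar membranes. Calculated from the difference of log values (pEC50 − pKd); given as mean with 95% CI.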
Chain of Inositol 1,4,5-trisphosphate-gated calcium channel ITPR1 (Rattus norvegicus) (P29994 whole entry, looked up, canonical isoform): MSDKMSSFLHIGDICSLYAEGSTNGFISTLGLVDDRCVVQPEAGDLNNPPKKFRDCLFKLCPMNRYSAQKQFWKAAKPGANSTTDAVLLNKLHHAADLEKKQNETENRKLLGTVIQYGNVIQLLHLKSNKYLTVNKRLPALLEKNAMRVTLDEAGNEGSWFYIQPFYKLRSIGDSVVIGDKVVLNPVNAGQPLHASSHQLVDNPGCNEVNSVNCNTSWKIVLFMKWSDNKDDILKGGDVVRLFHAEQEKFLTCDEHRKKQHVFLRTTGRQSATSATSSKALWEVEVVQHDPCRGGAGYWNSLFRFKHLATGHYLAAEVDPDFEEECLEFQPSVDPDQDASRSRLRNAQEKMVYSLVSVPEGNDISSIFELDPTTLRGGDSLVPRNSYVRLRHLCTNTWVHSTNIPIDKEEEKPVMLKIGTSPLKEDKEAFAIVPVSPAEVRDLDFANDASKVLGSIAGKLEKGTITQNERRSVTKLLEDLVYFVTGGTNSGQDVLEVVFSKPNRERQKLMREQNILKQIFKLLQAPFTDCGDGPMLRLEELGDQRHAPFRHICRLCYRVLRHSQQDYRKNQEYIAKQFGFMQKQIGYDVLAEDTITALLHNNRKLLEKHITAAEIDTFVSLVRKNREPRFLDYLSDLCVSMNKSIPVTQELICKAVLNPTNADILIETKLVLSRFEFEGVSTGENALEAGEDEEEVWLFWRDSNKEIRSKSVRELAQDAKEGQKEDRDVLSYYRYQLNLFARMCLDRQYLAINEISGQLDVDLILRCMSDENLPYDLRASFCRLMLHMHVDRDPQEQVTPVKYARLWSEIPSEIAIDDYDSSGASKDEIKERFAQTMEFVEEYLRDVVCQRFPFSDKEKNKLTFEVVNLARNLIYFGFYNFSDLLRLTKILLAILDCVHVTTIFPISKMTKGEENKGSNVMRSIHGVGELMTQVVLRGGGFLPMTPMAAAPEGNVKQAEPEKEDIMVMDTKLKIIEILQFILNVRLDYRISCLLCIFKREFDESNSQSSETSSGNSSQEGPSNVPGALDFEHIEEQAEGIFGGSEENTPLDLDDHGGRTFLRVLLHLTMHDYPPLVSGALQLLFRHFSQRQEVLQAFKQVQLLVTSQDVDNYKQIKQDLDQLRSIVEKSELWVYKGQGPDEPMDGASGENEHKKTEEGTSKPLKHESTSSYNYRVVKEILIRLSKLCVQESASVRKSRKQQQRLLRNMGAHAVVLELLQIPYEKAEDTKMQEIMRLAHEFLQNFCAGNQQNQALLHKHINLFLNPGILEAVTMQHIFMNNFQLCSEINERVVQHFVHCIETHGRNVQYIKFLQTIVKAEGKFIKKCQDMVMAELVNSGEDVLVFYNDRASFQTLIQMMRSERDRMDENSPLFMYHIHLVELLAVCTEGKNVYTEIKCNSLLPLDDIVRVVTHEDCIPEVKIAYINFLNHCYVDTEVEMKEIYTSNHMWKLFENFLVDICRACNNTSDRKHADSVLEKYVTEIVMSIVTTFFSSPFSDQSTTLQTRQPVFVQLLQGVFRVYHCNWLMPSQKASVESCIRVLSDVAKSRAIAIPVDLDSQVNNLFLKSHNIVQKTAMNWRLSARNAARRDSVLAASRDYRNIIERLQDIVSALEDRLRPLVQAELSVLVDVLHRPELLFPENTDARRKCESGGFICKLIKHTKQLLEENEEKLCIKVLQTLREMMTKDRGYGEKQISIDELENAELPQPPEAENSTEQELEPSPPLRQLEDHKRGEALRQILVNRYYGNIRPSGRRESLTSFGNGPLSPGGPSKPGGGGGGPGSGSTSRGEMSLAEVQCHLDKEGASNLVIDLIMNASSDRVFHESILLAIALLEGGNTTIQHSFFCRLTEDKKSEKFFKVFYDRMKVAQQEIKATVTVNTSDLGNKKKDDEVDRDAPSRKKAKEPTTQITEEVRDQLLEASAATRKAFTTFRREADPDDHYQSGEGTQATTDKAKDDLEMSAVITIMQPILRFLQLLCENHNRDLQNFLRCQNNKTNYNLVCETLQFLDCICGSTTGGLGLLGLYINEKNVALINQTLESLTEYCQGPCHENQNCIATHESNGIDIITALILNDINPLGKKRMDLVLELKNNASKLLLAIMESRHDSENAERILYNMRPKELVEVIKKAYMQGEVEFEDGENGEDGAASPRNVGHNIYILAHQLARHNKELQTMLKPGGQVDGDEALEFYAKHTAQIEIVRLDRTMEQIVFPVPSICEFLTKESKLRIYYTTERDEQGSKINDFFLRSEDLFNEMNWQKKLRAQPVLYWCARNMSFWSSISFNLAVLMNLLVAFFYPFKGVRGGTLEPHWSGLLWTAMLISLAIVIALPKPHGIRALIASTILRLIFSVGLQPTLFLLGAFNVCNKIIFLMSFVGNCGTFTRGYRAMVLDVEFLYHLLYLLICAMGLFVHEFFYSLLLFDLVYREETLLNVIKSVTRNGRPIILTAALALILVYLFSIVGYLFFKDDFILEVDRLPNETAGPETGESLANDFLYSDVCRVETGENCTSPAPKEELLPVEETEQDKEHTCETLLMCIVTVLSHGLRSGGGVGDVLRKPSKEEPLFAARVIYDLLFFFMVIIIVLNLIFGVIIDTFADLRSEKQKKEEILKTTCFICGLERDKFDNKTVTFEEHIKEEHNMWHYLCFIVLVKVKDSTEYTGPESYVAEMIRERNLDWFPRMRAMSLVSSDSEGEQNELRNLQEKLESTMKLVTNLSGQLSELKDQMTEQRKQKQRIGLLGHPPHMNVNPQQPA

Data set [2] can be described thus: Stability of compound in D2O at pH 7 under room temperature measured after 2 months by H-NMR spectroscopy. The class given is physicochemical. The note with it: buffer, pH 7, 1461 h. Summed up: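 Triethylammonium salt left in D2O at pH 7, room temperature; degradation followed over time.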
For data set [3], the target named is T1, Inositol 1,4,5-trisphosphate-gated calcium channel ITPR1 (Rattus norvegicus, UniProt P29994). Description: Displacement of [3H]-IP3 from IP3R1 in Wistar rat cerebellar membrane measured after 5 mins by liquid scintillation counting method. The class given is cell membranes, Cerebellum.
The nature of data set [4]: Stability of compound assessed as acidic hydrolysis at pH 1 measured after 1 day by H-NMR spectroscopy. The format is physicochemical. The following applies: buffer, pH 1, 24 h. The essentials:
(§2)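 Hydrolysis followed after 1 day at pH 1 or at pH 14.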

For data set [5], the target named is T1, Inositol 1,4,5-trisphosphate-gated calcium channel ITPR1. As to the kind of experiment: Agonist activity at rat IP3R1 expressed in HEK cells assessed as increase in calcium release in cytosol by measuring fluorescence signal by Mag-Fluo4 dye based assay. The format is cell-based.
Data set [6] deals with Inositol 1,4,5-trisphosphate-gated calcium channel ITPR1 (Rattus norvegicus) (UniProt P29994). Description: Agonist activity at rat IP3R1 expressed in HEK cells assessed as increase in calcium release in cytosol by measuring fluorescence signal by Mag-Fluo4 dye based assay relative to control. The class given is cell-based. The essentials:
(§3)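 HEK-293 cells lacking all three IP3R subtypes (CRISPR), stably transfected with rat IP3R1 (S1 splice site absent), G418-selected monoclonal line. ER loaded with Mag-Fluo-4 AM (20 μM, 1 h, 22 °C), saponin-permeabilized, in Ca2+-free cytosol-like medium, pH 7.0, 220 nM free Ca2+. MgATP 1.5 mM loads stores, CPA 10 μM added, ligand 60 s later. Read-out is fluorescence at 485/520 nm, 20 °C. Release is % of (Ffull − Fempty). Hill fit; 5–11 experiments in duplicate.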

Data set [7] in a line: Stability of compound assessed as basic hydrolysis at pH 10 measured after 1 week by H-NMR spectroscopy. The class given is physicochemical. The following applies: buffer, pH 10, 168 h. Summed up:
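Kept at pH 10 for one week and checked for degradation.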

The nature of data set [8]: Stability of compound assessed as basic hydrolysis at pH 14 measured after 1 day by H-NMR spectroscopy. The following applies: buffer, pH 14, 24 h. The format is physicochemical. Summed up:
as §2

Data set [9] addresses Inositol 1,4,5-trisphosphate-gated calcium channel ITPR1 (Rattus norvegicus) (UniProt P29994). As to the kind of experiment: Partial agonist activity at rat IP3R1 expressed in HEK cells assessed as increase in calcium release in cytosol by measuring fluorescence signal by Mag-Fluo4 dye based assay relative to inositol-1,4,5-triphosphate. The format is cell-based. The essentials: as §3

The target is the same in data set [10]. As to the kind of experiment: Ratio of EC50 for partial agonist activity at rat IP3R1 expressed in HEK cells assessed as increase in calcium release in cytosol by measuring fluorescence signal by Mag-Fluo4 dye based assay to Kd for binding affinity to IP3R1 in Wistar rat cerebellar membrane. The format is cell-based. Summed up: as §1
For data set [11] the target is unchanged. As to the kind of experiment: Ratio of EC39 for partial agonist activity at rat IP3R1 expressed in HEK cells assessed as increase in calcium release in cytosol by measuring fluorescence signal by Mag-Fluo4 dye based assay to Kd for binding affinity to IP3R1 in Wistar rat cerebellar membrane. The class given is cell-based.
The target of data set [12] is T1, Inositol 1,4,5-trisphosphate-gated calcium channel ITPR1. As to the kind of experiment: Partial agonist activity at rat IP3R1 expressed in HEK cells assessed as increase in calcium release in cytosol by measuring fluorescence signal by Mag-Fluo4 dye based assay. The format is cell-based. The essentials: as §3
Data set [13] has as its target Inositol 1,4,5-trisphosphate-gated calcium channel ITPR1 (Rattus norvegicus) (UniProt P29994). Description: Agonist activity at rat IP3R1 expressed in HEK cells assessed as increase in calcium release in cytosol by measuring fluorescence signal at 300 uM by Mag-Fluo4 dye based assay relative to control. The class given is cell-based. Summed up: as §3
The nature of data set [14]: Drug degradation at 4 degree C measured after 3 weeks by 31P-NMR analysis. The format is physicochemical. The following applies: read-out: Drug degradation.
Data set [15] in a line: Drug metabolism assessed as catalytic hydrogenolysis by measuring beta-D-glucopyranosyl 1,3,4-trisphosphate triethylammonium formation by 31P-NMR analysis.

For `CCN(CC)CC.CCN(CC)CC.CCN(CC)CC.O=P(O)(O)O[C@@H]1O[C@H](CO)[C@@H](OP(=O)(O)O)[C@H](OP(=O)(O)O)[C@H]1O`, in [1], the Ratio amounted to 7. Also, the Stability result is reported as “Stable” in [2], “Unstable” in [4], “Stable” in [7] and “Unstable” in data set [8]. The Kd in data set [3] was 11.2 nM. The EC50 in data set [5] amounted to 80 nM. The Activity in data set [6] was determined as 75.2%.

With `CCN(CC)CC.CCN(CC)CC.CCN(CC)CC.O=P(O)(O)O[C@H]1O[C@H](CO)[C@@H](OP(=O)(O)O)[C@H](OP(=O)(O)O)[C@H]1O`, in data set [1], the Ratio is 23. Besides, the Stability entry in [2] is on record as “Stable”; in data set [4] it was “Unstable”; in data set [7] it was “Stable”; in data set [8], “Unstable”. In addition, the Kd in data set [3] was determined as 129 nM. For the same molecule, the EC50 in data set [5] is 2960 nM. Besides, the Activity in [6] was 78.8%.

For `CO[C@@H]1O[C@@H](COP(=O)(O)O)[C@H](O)[C@@H](OP(=O)(O)O)[C@@H]1OP(=O)(O)O`, the Kd in data set [3] worked out at 1230 nM. In addition, the Activity in data set [9] came to 56.2%. Further, the Ratio in data set [10] stood at 71; in data set [11], 132. Besides, the EC50 in data set [12] worked out at 87700 nM.

As to `CO[C@H]1O[C@H](COP(=O)(O)O)[C@@H](O)[C@H](OP(=O)(O)O)[C@H]1OP(=O)(O)O`, the Activity in data set [13] turned out to be 4.3%.

In the case of `O=P(OCc1ccccc1)(OCc1ccccc1)O[C@@H]1O[C@H](COCc2ccccc2)[C@@H](OP(=O)(OCc2ccccc2)OCc2ccccc2)[C@H](OP(=O)(OCc2ccccc2)OCc2ccccc2)[C@H]1OCc1ccccc1`, in data set [14], the degraded at 504 h turned out to be 30%. Besides, the Drug metabolism result in data set [15] was “Metabolite detected”.

For `CO[C@H]1O[C@H](COP(=O)(O)O)[C@@H](OP(=O)(O)O)[C@H](O)[C@H]1OP(=O)(O)O`, in data set [13], the Activity is 5.9%.

For the molecule `Nc1ncnc2c1ncn2[C@@H]1O[C@H](CO)[C@@H](O[C@H]2O[C@H](CO)[C@@H](OP(=O)(O)O)[C@H](OP(=O)(O)O)[C@H]2O)[C@H]1OP(=O)(O)O` [ADENOPHOSTIN A], the Ratio in data set [1] came out at 17. In addition, the Kd in data set [3] is 1.4 nM. The EC50 in [5] is 24 nM.

Turning to `CO[C@@H]1O[C@@H](COP(=O)(O)O)[C@H](OP(=O)(O)O)[C@@H](O)[C@@H]1OP(=O)(O)O`, in data set [3], the Kd was found to be 549 nM. Further, the Activity in data set [9] was 53.1%. For the same molecule, the Ratio in [10] was determined as 191; in [11], 462. The 50% effective concentration (EC50) in data set [12] worked out at 104000 nM.
